The source of these data is ChEMBL document CHEMBL3352723, “6-(Hetero)Arylpurine nucleotides as inhibitors of the oncogenic target DNPH1: synthesis, structural studies and cytotoxic activities” (Eur J Med Chem, 2014).

By IC50 is commonly meant the midpoint of a concentration-inhibition curve. Low readings indicate greater potency, high ones weaker potency.

Activity calls are given as the source filed them. The rule behind the calls is not given here.

Tested on in the first experiment: not listed separately
The experiment is described as follows: Cytotoxicity against human HCT15 cells after 72 hrs by MTT assay. As to conditions: HCT-15, 72 h.
As for `O=P(O)(O)OC[C@H]1O[C@@H](n2cnc3c(-c4cccc(Br)c4)ncnc32)[C@H](O)[C@@H]1O`, the midpoint of inhibition, the IC50, lay at 600 nM.
For the molecule `O=P(O)(O)OC[C@H]1O[C@@H](n2cnc3c(-c4ccccc4)ncnc32)[C@H](O)[C@@H]1O`, the IC50 stood at 700 nM.
The molecule `O=P(O)(O)OC[C@H]1O[C@@H](n2cnc3c(-c4ccoc4)ncnc32)[C@H](O)[C@@H]1O` came in with an IC50 of 1300 nM.
`O=P(O)(O)OC[C@H]1O[C@@H](n2cnc3c(-c4ccc5cc[nH]c5c4)ncnc32)[C@H](O)[C@@H]1O` yielded a 50% inhibitory concentration (IC50) of 1400 nM.
`O=P(O)(O)OC[C@H]1O[C@@H](n2cnc3c(-c4ccc(Cl)s4)ncnc32)[C@H](O)[C@@H]1O` registered an IC50 of 1000 nM. The IC50 values of the last two molecules are within 1.5-fold of each other.
`O=P(O)(O)OC[C@H]1O[C@@H](n2cnc3c(-c4ccc(O)cc4)ncnc32)[C@H](O)[C@@H]1O` came in with an IC50 of 300 nM.
As to `O=P(O)(O)OC[C@H]1O[C@@H](n2cnc3c(NCc4ccccc4)ncnc32)[C@H](O)[C@@H]1O`, 800 nM corresponded to half-maximal inhibition (IC50).

Tested on in the next experiment: not listed separately
The experiment in a line: Cytotoxicity against human HCT116 cells after 72 hrs by MTT assay. As to conditions: HCT-116, 72 h. The format is functional, cell-based. The gist of the method:
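Cells grown in RPMI 1640 with L-glutamine, 10% FCS, penicillin/streptomycin and fungizone at 37 °C under 5% CO2. Seeding was 2000 cells/well for HCT116 and HL60 and 600 for HCT15; compounds added after 24 h in DMSO (1% final). Viable cells read at 490 nm with MTS reagent.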
Regarding `O=P(O)(O)OC[C@H]1O[C@@H](n2cnc3c(-c4ccccc4)ncnc32)[C@H](O)[C@@H]1O`, the IC50 was found to be 3200 nM.
As for `O=P(O)(O)OC[C@H]1O[C@@H](n2cnc3c(-c4ccoc4)ncnc32)[C@H](O)[C@@H]1O`, the midpoint of inhibition, the IC50, lay at 5500 nM.
For `O=P(O)(O)OC[C@H]1O[C@@H](n2cnc3c(-c4ccc5cc[nH]c5c4)ncnc32)[C@H](O)[C@@H]1O`, the IC50 is over 80000 nM.
As to `O=P(O)(O)OC[C@H]1O[C@@H](n2cnc3c(-c4ccc(O)cc4)ncnc32)[C@H](O)[C@@H]1O`, the IC50 was 4100 nM.
For the molecule `O=P(O)(O)OC[C@H]1O[C@@H](n2cnc3c(NCc4ccccc4)ncnc32)[C@H](O)[C@@H]1O`, the half-inhibitory concentration (IC50) came out at 7700 nM.

Tested on in the next experiment: not listed separately
The experiment in a line: Cytotoxicity against human HL60 cells after 72 hrs by MTT assay. The following applies: HL-60, 72 h. (Formazan colour is commonly taken as a measure of viable cells.)
As to `O=P(O)(O)OC[C@H]1O[C@@H](n2cnc3c(-c4cccc(Br)c4)ncnc32)[C@H](O)[C@@H]1O`, the midpoint of inhibition, the IC50, lay at 3900 nM.
Still for that read-out and setting: under `O=P(O)(O)OC[C@H]1O[C@@H](n2cnc3c(-c4ccccc4)ncnc32)[C@H](O)[C@@H]1O` stands 1700 nM; under `O=P(O)(O)OC[C@H]1O[C@@H](n2cnc3c(-c4ccoc4)ncnc32)[C@H](O)[C@@H]1O`, 15400 nM; under `O=P(O)(O)OC[C@H]1O[C@@H](n2cnc3c(-c4ccc5cc[nH]c5c4)ncnc32)[C@H](O)[C@@H]1O`, 500 nM.
The molecule `O=P(O)(O)OC[C@H]1O[C@@H](n2cnc3c(-c4ccc(Cl)s4)ncnc32)[C@H](O)[C@@H]1O` displayed an IC50 of 6500 nM.
`O=P(O)(O)OC[C@H]1O[C@@H](n2cnc3c(-c4ccc(O)cc4)ncnc32)[C@H](O)[C@@H]1O` showed an IC50 of 500 nM. This IC50 lies about 13-fold lower than the previous one.
Molecule `O=P(O)(O)OC[C@H]1O[C@@H](n2cnc3c(NCc4ccccc4)ncnc32)[C@H](O)[C@@H]1O` came in with an IC50 of 5000 nM.

Tested on in a further experiment: not listed separately
The experiment in a line: Cytotoxicity against human HCT15 cells at 10 uM after 72 hrs by MTT assay. As to conditions: HCT-15, 72 h, read-out: INH.
As for `O=P(O)(O)OC[C@H]1O[C@@H](n2cnc3c(-c4cccc(Br)c4)ncnc32)[C@H](O)[C@@H]1O`, the inhibition at 10 µM is over 90%.
`O=P(O)(O)OC[C@H]1O[C@@H](n2cnc3c(-c4ccccc4)ncnc32)[C@H](O)[C@@H]1O`: the inhibition at 10 µM was over 90%.
On to `O=P(O)(O)OC[C@H]1O[C@@H](n2cnc3c(-c4ccoc4)ncnc32)[C@H](O)[C@@H]1O`, for which the inhibition at 10 µM is over 90%.
Still for that read-out and setting: as for `O=P(O)(O)OC[C@H]1O[C@@H](n2cnc3c(-c4ccc5cc[nH]c5c4)ncnc32)[C@H](O)[C@@H]1O`, the figure is over 90%; as for `O=P(O)(O)OC[C@H]1O[C@@H](n2cnc3c(-c4ccc(Cl)s4)ncnc32)[C@H](O)[C@@H]1O`, over 90%; as for `O=P(O)(O)OC[C@H]1O[C@@H](n2cnc3c(-c4ccc(O)cc4)ncnc32)[C@H](O)[C@@H]1O`, over 90%.

Tested on in another experiment: not listed separately
The experiment is described as follows: Cytotoxicity against human HCT116 cells at 10 uM after 72 hrs by MTT assay. As to conditions: HCT-116, 72 h, read-out: INH.
Take `O=P(O)(O)OC[C@H]1O[C@@H](n2cnc3c(-c4cccc(Br)c4)ncnc32)[C@H](O)[C@@H]1O`: the inhibition at 10 µM was over 90%.
For the molecule `O=P(O)(O)OC[C@H]1O[C@@H](n2cnc3c(-c4ccccc4)ncnc32)[C@H](O)[C@@H]1O`, the inhibition at 10 µM was over 90%.
With `O=P(O)(O)OC[C@H]1O[C@@H](n2cnc3c(-c4ccoc4)ncnc32)[C@H](O)[C@@H]1O`, the inhibition at 10 µM is over 90%.
On the same count and under the same terms, under `O=P(O)(O)OC[C@H]1O[C@@H](n2cnc3c(-c4ccc5cc[nH]c5c4)ncnc32)[C@H](O)[C@@H]1O` stands over 90%; under `O=P(O)(O)OC[C@H]1O[C@@H](n2cnc3c(-c4ccc(Cl)s4)ncnc32)[C@H](O)[C@@H]1O`, over 90%; under `O=P(O)(O)OC[C@H]1O[C@@H](n2cnc3c(-c4ccc(O)cc4)ncnc32)[C@H](O)[C@@H]1O`, over 90%.

Tested on in a further experiment: not listed separately
The experiment in a line: Cytotoxicity against human HL60 cells at 10 uM after 72 hrs by MTT assay. As to conditions: HL-60, 72 h, read-out: INH.
For the molecule `O=P(O)(O)OC[C@H]1O[C@@H](n2cnc3c(-c4cccc(Br)c4)ncnc32)[C@H](O)[C@@H]1O`, the inhibition at 10 µM is over 90%.
With `O=P(O)(O)OC[C@H]1O[C@@H](n2cnc3c(-c4ccccc4)ncnc32)[C@H](O)[C@@H]1O`, the inhibition at 10 µM is over 90%.
As for `O=P(O)(O)OC[C@H]1O[C@@H](n2cnc3c(-c4ccoc4)ncnc32)[C@H](O)[C@@H]1O`, the inhibition at 10 µM was over 90%.
In the case of `O=P(O)(O)OC[C@H]1O[C@@H](n2cnc3c(-c4ccc5cc[nH]c5c4)ncnc32)[C@H](O)[C@@H]1O`, the inhibition at 10 µM is over 90%.
Same read-out and setting: under `O=P(O)(O)OC[C@H]1O[C@@H](n2cnc3c(-c4ccc(Cl)s4)ncnc32)[C@H](O)[C@@H]1O` stands over 90%.
Take `O=P(O)(O)OC[C@H]1O[C@@H](n2cnc3c(-c4ccc(O)cc4)ncnc32)[C@H](O)[C@@H]1O`: the inhibition at 10 µM is over 90%.

Tested on in the next experiment: not listed separately
The experiment is described as follows: Cytotoxicity against human PC3 cells at 10 uM after 72 hrs by MTT assay. The following applies: PC-3, 72 h, read-out: INH.
Consider `O=P(O)(O)OC[C@H]1O[C@@H](n2cnc3c(-c4cccc(Br)c4)ncnc32)[C@H](O)[C@@H]1O`, for which the inhibition at 10 µM was over 90%.
Same read-out and setting: as for `O=P(O)(O)OC[C@H]1O[C@@H](n2cnc3c(-c4ccccc4)ncnc32)[C@H](O)[C@@H]1O`, the figure is over 90%.
With `O=P(O)(O)OC[C@H]1O[C@@H](n2cnc3c(-c4ccoc4)ncnc32)[C@H](O)[C@@H]1O`, the inhibition at 10 µM was over 90%.
On to `O=P(O)(O)OC[C@H]1O[C@@H](n2cnc3c(-c4ccc5cc[nH]c5c4)ncnc32)[C@H](O)[C@@H]1O`, for which the inhibition at 10 µM is over 90%.
For `O=P(O)(O)OC[C@H]1O[C@@H](n2cnc3c(-c4ccc(Cl)s4)ncnc32)[C@H](O)[C@@H]1O`, the inhibition at 10 µM is over 90%.
Consider `O=P(O)(O)OC[C@H]1O[C@@H](n2cnc3c(-c4ccc(O)cc4)ncnc32)[C@H](O)[C@@H]1O`, for which the inhibition at 10 µM was over 90%.

A further experiment relates to MCF7. The experiment is described as follows: Cytotoxicity against human MCF7 cells at 10 uM after 72 hrs by MTT assay. The following applies: MCF7, 72 h, read-out: INH.
On to `O=C(O)c1ccc(-c2cccc(-c3ncnc4c3ncn4[C@@H]3O[C@H](COP(=O)(O)O)[C@@H](O)[C@H]3O)c2)cc1`, for which the inhibition at 10 µM was over 90%.
In the case of `O=P(O)(O)OC[C@H]1O[C@@H](n2cnc3c(-c4cccc(Br)c4)ncnc32)[C@H](O)[C@@H]1O`, the inhibition at 10 µM is over 90%.
Regarding `O=P(O)(O)OC[C@H]1O[C@@H](n2cnc3c(-c4ccccc4)ncnc32)[C@H](O)[C@@H]1O`, the inhibition at 10 µM was over 90%.
As to `O=P(O)(O)OC[C@H]1O[C@@H](n2cnc3c(-c4ccoc4)ncnc32)[C@H](O)[C@@H]1O`, the inhibition at 10 µM was over 90%.
On to `O=P(O)(O)OC[C@H]1O[C@@H](n2cnc3c(-c4ccc5cc[nH]c5c4)ncnc32)[C@H](O)[C@@H]1O`, for which the inhibition at 10 µM was over 90%.
Still for that read-out and setting: as for `O=P(O)(O)OC[C@H]1O[C@@H](n2cnc3c(-c4ccc(Cl)s4)ncnc32)[C@H](O)[C@@H]1O`, the figure is over 90%; as for `O=P(O)(O)OC[C@H]1O[C@@H](n2cnc3c(-c4ccc(O)cc4)ncnc32)[C@H](O)[C@@H]1O`, over 90%; as for `O=P(O)(O)OC[C@H]1O[C@@H](n2cnc3c(-c4cccc(-c5cccc6c5sc5ccccc56)c4)ncnc32)[C@H](O)[C@@H]1O`, over 90%.

The test system of another experiment is HCT-15. The following applies: Homo sapiens, 10 uM.
Take `O=C(O)c1ccc(-c2cccc(-c3ncnc4c3ncn4[C@@H]3O[C@H](COP(=O)(O)O)[C@@H](O)[C@H]3O)c2)cc1`: the inhibition entry is “inactive”.
Take `O=P(O)(O)OC[C@H]1O[C@@H](n2cnc3c(-c4cccc(-c5cccc6c5sc5ccccc56)c4)ncnc32)[C@H](O)[C@@H]1O`: the inhibition result was “inactive”.

In another experiment the test system is HCT-116. As to conditions: Homo sapiens, 10 uM.
For the molecule `O=C(O)c1ccc(-c2cccc(-c3ncnc4c3ncn4[C@@H]3O[C@H](COP(=O)(O)O)[C@@H](O)[C@H]3O)c2)cc1`, the inhibition entry was “inactive”.
For `O=P(O)(O)OC[C@H]1O[C@@H](n2cnc3c(-c4cccc(-c5cccc6c5sc5ccccc56)c4)ncnc32)[C@H](O)[C@@H]1O`, the inhibition result is “inactive”.

The next experiment deals with HL-60. As to conditions: Homo sapiens, 10 uM.
With `O=C(O)c1ccc(-c2cccc(-c3ncnc4c3ncn4[C@@H]3O[C@H](COP(=O)(O)O)[C@@H](O)[C@H]3O)c2)cc1`, the inhibition result was “inactive”.
As for `O=P(O)(O)OC[C@H]1O[C@@H](n2cnc3c(-c4cccc(-c5cccc6c5sc5ccccc56)c4)ncnc32)[C@H](O)[C@@H]1O`, the inhibition entry is “inactive”.

Another experiment has as its system PC-3. The following applies: Homo sapiens, 10 uM.
Regarding `O=C(O)c1ccc(-c2cccc(-c3ncnc4c3ncn4[C@@H]3O[C@H](COP(=O)(O)O)[C@@H](O)[C@H]3O)c2)cc1`, the inhibition entry is “inactive”.
With `O=P(O)(O)OC[C@H]1O[C@@H](n2cnc3c(-c4cccc(-c5cccc6c5sc5ccccc56)c4)ncnc32)[C@H](O)[C@@H]1O`, the inhibition entry is “inactive”.
